The results in this text go back to ChEMBL document CHEMBL4373710, “DNA Structural Alteration Leading to Antibacterial Properties of 6-Nitroquinoxaline Derivatives” (J Med Chem, 2019).

One assay relates to Staphylococcus aureus. Nature of the assay: Antibacterial activity against Staphylococcus aureus MTCC737 measured after 6 hrs by broth microdilution assay. In kind it is functional. Conditions: MTCC737, 6 h. In short, it runs like this:
(§1)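 Broth microdilution per CLSI; 5×10^5 cfu/mL bacteria in LB broth; compounds from DMSO stocks, final DMSO under 0.6%, with DMSO control. Plates incubated at the strain's recommended growth temperature and time; growth read as OD600.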
A general note: Broth dilution looks for growth in wells or tubes with falling amounts of substance.

In assay [1] the test system is Staphylococcus epidermidis. Kind of assay: Antibacterial activity against Staphylococcus epidermidis MTCC3615 by broth microdilution assay. In kind it is functional. In short, it runs like this: as §1
Assay [2] in a line: Antibacterial activity against Arthrobacter chlorophenolicus A6MTCC3706 by broth microdilution assay. In kind it is functional. As to conditions: Pseudarthrobacter chlorophenolicus. In short, it runs like this:
as §1

Another assay deals with Escherichia coli. Kind of assay: Antibacterial activity against Escherichia coli MTCC1916 by broth microdilution assay. In kind it is functional. In short, it runs like this: as §1
The subject of another assay is Pseudomonas aeruginosa. Kind of assay: Antibacterial activity against Pseudomonas aeruginosa MTCC1688 by broth microdilution assay. In kind it is functional. Put shortly:
as §1

The test system of the next assay is HEK293. Kind of assay: Cytotoxicity against HEK293 cells measured after 24 hrs by MTT assay. In kind it is cell-based. Conditions: Homo sapiens, HEK293, 24 h. In short, it runs like this: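 HEK 293 cells, 4000/well, seeded overnight in DMEM + 10% FBS at 37°C in CO2; compound dose series for 24 h (final DMSO <0.5%, DMSO-only control). MTT at 1 mg/mL final for 3 h, formazan dissolved in DMSO, absorbance 595 nm; IC50 from triplicate OD data.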

A short description of assay [3]: Binding affinity to pCDNA 3.1 (unknown origin) assessed as DNA unwinding effect at 1:1 compound to DNA ratio measured after 16 hrs by EtBr staining agarose gel shift assay. Put shortly: (§2)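 pCDNA3.1 plasmid (amplified in E. coli DH5α), 40 µM, in 50 mM NaP pH 7, 10 mM NaCl, mixed with compound at set compound:DNA base-pair ratios; 16 h at 37°C. Run on 1% agarose at 50 V ~3 h, stained with EtBr 1 µg/mL for 5 min, imaged.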
For orientation: Mobility shift assays separate free from complexed probe on a gel.

A short description of assay [4]: Binding affinity to pCDNA 3.1 (unknown origin) assessed as DNA condensation at 5:1 compound to DNA ratio measured after 16 hrs by EtBr staining agarose gel shift assay. In short, it runs like this: as §2
The subject of assay [5] is Calf thymus DNA. Nature of the assay: Binding affinity to calf thymus DNA assessed as change in B-DNA structure at 265 nm by circular dichroism method. In kind it is nucleic-acid assay. As to conditions: Bos taurus. In general terms: CD spectra are sensitive to the conformation of chiral molecules.
Assay [6] relates to Calf thymus DNA. Nature of the assay: Binding affinity to calf thymus DNA assessed as appearance of induced CD at […] by circular dichroism method. In kind it is nucleic-acid assay. As to conditions: Bos taurus.
Assay [7] has as its system DNA. Nature of the assay: Inhibition of ethidium bromide binding to Staphylococcus aureus DNA by fluorescence assay. In kind it is nucleic-acid assay. In short, it runs like this: (§3)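 Fluorescence intercalator displacement: S. aureus genomic DNA 10 µM plus EtBr 5 µM in 10 mM NaP pH 7, 10 mM NaCl, 1% DMSO, at 25 and 37 °C; titrated with 2.5–100 µM compound. Excitation 480 nm, emission 520–700 nm, inner-filter corrected, triplicates; Stern–Volmer analysis, F0/F = 1 + Ksv[Q].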

The test system of assay [8] is DNA. Nature of the assay: Inhibition of ethidium bromide binding to Staphylococcus aureus DNA assessed as Stern-Volmer quenching constant by fluorescence assay. In kind it is nucleic-acid assay. Put shortly:
as §3

The test system of assay [9] is Calf thymus DNA. Kind of assay: Binding affinity to calf thymus DNA by isothermal titration calorimetric analysis. In kind it is nucleic-acid assay. Conditions: Bos taurus.

≈ marks a conversion by molar mass, not a printed value. Calls of active or inactive are those of the source. The rule behind the calls is not given here. Some results are limits rather than exact numbers.

`Cc1ccccc1CNc1nc2ccc([N+](=O)[O-])cc2nc1NCCCN(C)C`: the minimal inhibitory concentration (MIC) with Staphylococcus aureus was 4.93 µg/mL (≈ 12.5 µM); in assay [1] it was 7.89 µg/mL (≈ 20 µM); in [2], 6.9 µg/mL (≈ 17.5 µM); with Escherichia coli, 75.6 µg/mL (≈ 192 µM); in the assay with Pseudomonas aeruginosa it was above 200 µg/mL. In addition, 27.6 µg/mL (≈ 70 µM) corresponded to half-maximal inhibition in the assay with HEK293 (IC50).

Consider `CN(C)CCCNc1nc2cc([N+](=O)[O-])ccc2nc1NCc1cccc(Br)c1`, for which the MIC was 4.59 µg/mL (≈ 9.99 µM) against Staphylococcus aureus; 2.29 µg/mL (≈ 4.99 µM) in assay [1]; 2.29 µg/mL (≈ 4.99 µM) in assay [2]; 4.59 µg/mL (≈ 9.99 µM) with Escherichia coli; 13.8 µg/mL (≈ 30 µM) in the assay on Pseudomonas aeruginosa. In the assay with HEK293, the concentration for half-maximal inhibition (IC50) worked out at 3.66 µg/mL (≈ 7.97 µM).

As to `CN1CCN(c2nc3cc([N+](=O)[O-])ccc3nc2NCc2ccc(C(F)(F)F)cc2)CC1`, the minimum inhibitory concentration (MIC) in the assay with Staphylococcus aureus was 4.46 µg/mL (≈ 9.99 µM); in assay [1], 4.46 µg/mL (≈ 9.99 µM); in [2], 4.46 µg/mL (≈ 9.99 µM); in the assay with Escherichia coli it was above 220 µg/mL; in the assay with Pseudomonas aeruginosa, above 220 µg/mL. Moreover, in the assay with HEK293, the midpoint of inhibition, the IC50, lay at 6.99 µg/mL (≈ 15.7 µM).

As to `CN(C)CCCNc1nc2cc([N+](=O)[O-])ccc2nc1NCc1cc(F)cc(C(F)(F)F)c1`, the MIC was 0.93 µg/mL (≈ 1.99 µM) in the assay on Staphylococcus aureus; 1.63 µg/mL (≈ 3.49 µM) in assay [1]; 2.33 µg/mL (≈ 5 µM) in [2]; 35 µg/mL (≈ 75 µM) in the assay with Escherichia coli; above 235 µg/mL against Pseudomonas aeruginosa. The IC50 with HEK293 amounted to 2.67 µg/mL (≈ 5.72 µM).

As for `CN(C)CCCNc1nc2cc([N+](=O)[O-])ccc2nc1NCc1ccc(Br)cc1`, the MIC is 3.45 µg/mL (≈ 7.51 µM) in the assay with Staphylococcus aureus; 3.45 µg/mL (≈ 7.51 µM) in assay [1]; 2.29 µg/mL (≈ 4.99 µM) in assay [2]; 4.59 µg/mL (≈ 9.99 µM) against Escherichia coli; above 230 µg/mL with Pseudomonas aeruginosa. Besides, the midpoint of inhibition with HEK293, the IC50, lay at 9.63 µg/mL (≈ 21 µM).

With `CN(C)CCCNc1nc2cc([N+](=O)[O-])ccc2nc1NCc1cc(C(F)(F)F)cc(C(F)(F)F)c1`, the MIC is 1.03 µg/mL (≈ 1.99 µM) in the assay with Staphylococcus aureus; 0.52 µg/mL (≈ 1.01 µM) in [1]; 1.81 µg/mL (≈ 3.5 µM) in [2]; above 250 µg/mL against Escherichia coli; above 250 µg/mL with Pseudomonas aeruginosa. This molecule also showed an IC50 in the assay on HEK293 of 4.32 µg/mL (≈ 8.36 µM). Besides, the result in assay [3] and in assay [4] was Active. Also, the Activity result in the assay with Calf thymus DNA [5] and with Calf thymus DNA [6] was “Dose-dependent effect” in each case. Also, the inhibition result in the assay with DNA [7] was “Dose-dependent effect”. For the same molecule, the KSV in the assay on DNA [8] was found to be 2 ×10⁴ /M. This molecule also yielded a Ka in the assay on Calf thymus DNA [9] of 9.9 ×10⁴ /M.

As to `COc1ccc(CNc2nc3ccc([N+](=O)[O-])cc3nc2NCCCN(C)C)cc1`, the MIC is 10.3 µg/mL (≈ 25 µM) against Staphylococcus aureus; 5.13 µg/mL (≈ 12.5 µM) in [1]; 4.1 µg/mL (≈ 9.99 µM) in [2]; above 200 µg/mL in the assay on Escherichia coli; above 200 µg/mL against Pseudomonas aeruginosa. This molecule returned an IC50 with HEK293 of 38.6 µg/mL (≈ 94 µM).

Regarding `COc1ccccc1CNc1nc2ccc([N+](=O)[O-])cc2nc1NCCCN(C)C`, the minimum inhibitory concentration (MIC) against Staphylococcus aureus was 8.21 µg/mL (≈ 20 µM); in [1], 6.16 µg/mL (≈ 15 µM); in assay [2] it was 6.16 µg/mL (≈ 15 µM); against Escherichia coli it was above 200 µg/mL; in the assay with Pseudomonas aeruginosa it was above 200 µg/mL. In the assay with HEK293, this molecule had a half-inhibitory concentration (IC50) of 36.1 µg/mL (≈ 88 µM).

Turning to `CN1CCN(CCCNc2nc3cc([N+](=O)[O-])ccc3nc2NCc2ccc(C(F)(F)F)cc2)CC1`, the MIC in the assay with Staphylococcus aureus is 3.78 µg/mL (≈ 7.51 µM); in assay [1] it was 3.78 µg/mL (≈ 7.51 µM); in assay [2] it was 1.76 µg/mL (≈ 3.5 µM); against Escherichia coli it was 3.78 µg/mL (≈ 7.51 µM); against Pseudomonas aeruginosa, above 250 µg/mL. Moreover, half-maximal inhibition in the assay on HEK293 (IC50) was put at 9.53 µg/mL (≈ 18.9 µM).

With `CN(C)CCCNc1nc2cc([N+](=O)[O-])ccc2nc1NCc1ccc(Cl)c(C(F)(F)F)c1`, the minimum inhibitory concentration (MIC) against Staphylococcus aureus is 1.69 µg/mL (≈ 3.5 µM); in [1], 0.96 µg/mL (≈ 1.99 µM); in [2] it was 1.69 µg/mL (≈ 3.5 µM); in the assay on Escherichia coli, 7.24 µg/mL (≈ 15 µM); against Pseudomonas aeruginosa, above 240 µg/mL. The molecule further returned an IC50 in the assay on HEK293 of 3.26 µg/mL (≈ 6.75 µM).

What is called MIC is the least concentration at which growth counts as inhibited. Low values mean a more susceptible organism, high ones a less susceptible organism. One may read the IC50 as the concentration that gives 50% inhibition. High values mean lower potency, low ones higher potency.
